Here are results for one compound from ChEMBL document CHEMBL4038303, “Simultaneous Drug Targeting of the Promoter MYC G-Quadruplex and BCL2 i-Motif in Diffuse Large B-Cell Lymphoma Delays Tumor Growth” (J Med Chem, 2017).

Calls of active or inactive are those of the source. No cut-off for these calls is given here.

For one series, the system named is HT. The series can be described thus: Down regulation of BLC2 mRNA level in human HT cells up to 3 uM after 24 hrs by qPCR method. The format is functional, cell-based. An outline of the steps: (§1)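 DLBCL lines grown in RPMI with 10% FBS (SUDHL4 15% FBS) and penicillin/streptomycin. Cells exposed for 24 h to rising concentrations up to 3 μM; DMSO as vehicle control. Total RNA isolated, target mRNA measured by TaqMan real-time qPCR, normalized to TBP and expressed relative to untreated cells; triplicate experiments, two-tailed t test.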

Series [1] is filed under the species Homo sapiens. The series is described as follows: Binding affinity to c-myc G-quadruplex DNA in BCL2 translocation-positive human SUDHL4 cells assessed as downregulation of MYC mRNA levels up to 3 uM after 24 hrs by qPCR method relative to control. A digest of the protocol: as §1
Series [2] is filed under the species Homo sapiens. The series can be described thus: Binding affinity to BLC2 i-motif promoter DNA in BCL2 and MYC translocation-positive human VAL cells assessed as downregulation of BLC2 mRNA levels up to 3 uM after 24 hrs by qPCR method. An outline of the steps: as §1
The species entered for series [3] is Homo sapiens. The series is described as follows: Binding affinity to c-myc G-quadruplex DNA in BCL2 translocation-positive human SUDHL4 cells assessed as downregulation of MYC mRNA levels after 24 hrs by qPCR method. A digest of the protocol: as §1
The species named for series [4] is Homo sapiens. The series is described as follows: Binding affinity to c-myc G-quadruplex DNA in MYC translocation-positive and BCL2 amplification-positive human U2932 cells assessed as downregulation of MYC mRNA levels after 24 hrs by qPCR method. An outline of the steps:
as §1
Background: Real-time PCR tracks product formation cycle by cycle.

For series [5], the species on record is Homo sapiens. The series is described as follows: Binding affinity to c-myc G-quadruplex DNA in BCL2 and MYC translocation-positive human VAL cells assessed as downregulation of MYC mRNA levels at 3 uM after 24 hrs by qPCR method. An outline of the steps:
as §1

The species named for series [6] is Homo sapiens. The series can be described thus: Binding affinity to c-myc G-quadruplex DNA in human HT cells assessed as downregulation of MYC mRNA levels at 3 uM after 24 hrs by qPCR method. Type of series: cell-based. A digest of the protocol:
as §1

For series [7], the species on record is Homo sapiens. The series is described as follows: Binding affinity to c-myc G-quadruplex DNA in BCL2 translocation-positive human SUDHL4 cells assessed as downregulation of MYC mRNA levels at 0.25 to 3 uM after 6 hrs by qPCR method.
The species named for series [8] is Homo sapiens. The series can be described thus: Binding affinity to c-myc G-quadruplex DNA in human VAL cells assessed as downregulation of MYC mRNA levels at 0.25 to 3 uM after 6 hrs by qPCR method. Type of series: cell-based.
The species named for series [9] is Homo sapiens. The series is described as follows: Binding affinity to c-myc G-quadruplex DNA in MYC translocation-positive and BCL2 amplification-positive human U2932 cells assessed as downregulation of MYC mRNA levels at 0.25 to 3 uM after 6 hrs by qPCR method.
In series [10] the test system is Mus musculus. The series can be described thus: Toxicity in scid mouse xenografted with human U2932 cells assessed as change in body weight at 2.5 to 5 mg/kg, ip administered for 5 consecutive days in presence of CPA. The format is organism-based. To be noted: in vivo. A digest of the protocol:
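SCID mice aged 6−8 weeks with serum Ig ≤20 μg/mL received U2932 cells (10 × 10^6 in 100 μL saline) subcutaneously in the left flank. Mice were pair-matched by tumor volume. Compound at 2.5 or 5 mg/kg with 50 mg/kg cyclophosphamide was given ip daily for 5 days. Controls received the diluents. Grubbs' test was used to exclude outliers.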
In general terms: Xenograft models place foreign cells or tissue in a host animal.

Series [11] relates to Mus musculus. The series can be described thus: Effect on BCL2 mRNA level in SCID mouse xenografted with human U2932 cells at 2.5 to 5 mg/kg, ip administered for 5 consecutive days cotreated with CPA by qPCR method. Type of series: functional, organism-based. A digest of the protocol: (§2)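 Tumors from U2932 xenograft SCID mice given ip treatment daily for 5 days were harvested. Total RNA was taken from the same tumor preparations used for protein lysates, and MYC or BCL2 mRNA was quantified by TaqMan qPCR normalized to TBP. Comparisons were made with diluent-treated mice or CPA-only mice.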

The species entered for series [12] is Homo sapiens. The series is described as follows: Stabilization of c-myc G-quadruplex DNA in MYC translocation-positive and BCL2 amplification-positive human U2932 cells assessed as potentiation of CPA-induced apoptosis by measuring increase in caspase-3 activity at 3 uM after 24 hrs in presence of NSC-59276 by AFC based fluorescence assay (reference value: 30%).

Series [13] deals with Mus musculus. The series can be described thus: Reduction in Myc mRNA level in SCID mouse xenografted with human U2932 cells at 10 mg/kg, ip administered for 5 consecutive days cotreated with CPA and NSC-59276 by qPCR method. The format is functional, organism-based. A digest of the protocol:
as §2

In series [14] the test system is U2932. The series is described as follows: Potentiation of CPA-induced antitumor activity against human U2932 cells xenografted in SCID mouse assessed as tumor growth inhibition at 7.5 mg/kg, ip for 5 days cotreated with 10 mg/kg NSC-59276 measured on day 12 post first treatment (reference value: 67%). Type of series: functional. An outline of the steps:
(§3)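 U2932 DLBCL cells (10 × 10^6 in 100 μL sterile saline, viability >91%) injected subcutaneously into left flank of SCID mice (6−8 weeks, immunoglobulin ≤20 μg/mL). Mice pair-matched by tumor volume. Drugs given ip daily for 5 days, CPA 30 mg/kg; controls received all diluents. Tumor volume = a2 × b/2 (a smallest, b largest diameter); n = 5−8; Grubbs' test for outliers.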

The subject of series [15] is U2932. The series is described as follows: Potentiation of CPA-induced antitumor activity against human U2932 cells xenografted in SCID mouse assessed as tumor growth inhibition at 7.5 mg/kg, ip for 5 days cotreated with 10 mg/kg NSC-59276 measured on day 9 post first treatment (reference value: 50%). Type of series: functional. A digest of the protocol: as §3
Series [16] concerns Mus musculus. The series is described as follows: Toxicity in scid mouse xenografted with human U2932 cells assessed as change in body weight at 5 mg/kg, ip administered for 5 consecutive days cotreated with NSC-59276 and CPA. Type of series: organism-based. To be noted: in vivo. An outline of the steps:
(§4)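 SCID mice (6−8 weeks, female or male, serum immunoglobulin ≤20 μg/mL by ELISA) implanted subcutaneously in left flank with 10 × 10^6 U2932 cells in 100 μL saline; pair-matched by tumor volume; dosed ip daily for 5 days; controls received all compound diluents; tumor volume a2 × b/2; outliers by Grubbs' test; two-tailed t test with Šidák–Bonferroni correction.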

Series [17] relates to Mus musculus. The series can be described thus: Toxicity in SCID mouse xenografted with human U2932 cells assessed as survival at 7.5 mg/kg, ip administered for 5 consecutive days in presence of CPA. The format is organism-based. The note with it: in vivo. A digest of the protocol:
as §4

Series [18] has as its system Mus musculus. The series can be described thus: Toxicity in scid mouse xenografted with human U2932 cells assessed as change in body weight at 10 mg/kg, ip administered for 5 consecutive days cotreated with NSC-59276 and CPA. Type of series: organism-based. To be noted: in vivo. An outline of the steps:
as §4

Series [19] deals with Mus musculus. The series can be described thus: Reduction in Bcl2 mRNA level in SCID mouse xenografted with human U2932 cells at 10 mg/kg, ip administered for 5 consecutive days cotreated with CPA and NSC-59276 by qPCR method. Type of series: functional, organism-based. A digest of the protocol: as §2

In general, TGI refers to how far tumour growth fell short of that in controls. With `Cc1c2ccncc2c(C)c2c1[nH]c1ccc(OCCN(C)C)cc12.Cl.Cl`, the outcome with HT, in the series listed under Homo sapiens [2] and with Mus musculus [11] was inactive. In addition, the Activity in the series listed under Homo sapiens [1] was < 90%; in the series listed under Homo sapiens [3], “Dose-dependent effect”; in the series filed under Homo sapiens [4], “Dose-dependent effect”; in the series with Mus musculus [10] it was “Non-Toxic”; in the series listed under Homo sapiens [12], 100%; in the series with Mus musculus [16], “Non-Toxic”. The Activity entry is reported as “Non-Toxic” in the series with Mus musculus [17] and “Toxic” with Mus musculus [18]. Besides, the outcome in the series filed under Homo sapiens [5], in the series listed under Homo sapiens [6], in the series filed under Homo sapiens [7], in the series filed under Homo sapiens [8], in the series filed under Homo sapiens [9] and in the series with Mus musculus [13] was Active. Also, the outcome with Mus musculus [19] was Active. In addition, the results for the TGI in the series with U2932 [14] and with U2932 [15] were 46% and 50%, respectively.
